Laboratory results from ChEMBL document CHEMBL5303300, “EUbOPEN Chemogenomics Library - Multiplex” (2023).
Where “and” joins values, the source holds several entries; their conditions need not be identical. Equal values may be shown once.

Experiments:
Assay type in all cases: toxicity, cell-based
Fibroblast = assay: Multiplex assay against human fibroblast; settings: number of replicates 2
Method in brief: (§1)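 Phenotypes for tubulin, mitochondrial mass and membrane permeability are expressed as per cents of healthy-nucleus cells. Cells were stained live at seeding with Hoechst33342, BioTracker Green Microtubule Cytoskeleton Dye, MitoTracker Red and Annexin V Alexa Fluor 680, then imaged after compound addition on a CQ1 microscope at 37°C and 5% CO2. Machine-learning gating in CellPathfinder separated Hoechst high-intensity objects from normal cells, divided normal cells by nuclear state (healthy, pyknosed, fragmented) and divided pyknosed cells into mitotic or apoptotic.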

HEK-293T = assay: Multiplex assay against HEK293T; settings: human, number of replicates 2; method in brief: as §1
U2OS = assay: Multiplex assay against U2OS; settings: human, number of replicates 2; method in brief: as §1
[1] = 12 h, 1 µM, compound concentration 1 uM
[2] = 12 h, 10 µM, compound concentration 10 uM
[3] = 24 h, 1 µM, compound concentration 1 uM
[4] = 24 h, 10 µM, compound concentration 10 uM
[5] = 48 h, 1 µM, compound concentration 1 uM
[6] = 48 h, 10 µM, compound concentration 10 uM

COc1nc2ccc([C@@](O)(c3ccc(Cl)cc3)c3cncn3C)cc2c(Cl)c1Cc1ccc(-n2cccn2)cc1 [JNJ-53721590]
Population Apoptotic (%) (Fibroblast; [1]): 30%
Population Fragmented Nuclei (%) (Fibroblast; [1]): 6% and 11%
Population Healthy Nuclei (%) (Fibroblast; [1]): 68% and 55%
Population Hoechst High Intensity Objects (%) (Fibroblast; [1]): 0%
Population Membrane Permeable-Phenotype (%) (Fibroblast; [1]): 9% and 11%
Population Mitochondria Different-Phenotype (%) (Fibroblast; [1]): 2% and 1%
Population Mitotic Cells (%) (Fibroblast; [1]): 69%
Population Normal (%) (Fibroblast; [1]): 100%
Population Pyknosed Nuclei (%) (Fibroblast; [1]): 24% and 32%
Population Tubulin-Different-Phenotype (%) (Fibroblast; [1]): 38% and 37%
Total Cell Count (Fibroblast; [1]): 210 and 189
Population Apoptotic (%) (Fibroblast; [2]): 37% and 45%
Population Fragmented Nuclei (%) (Fibroblast; [2]): 14% and 7%
Population Healthy Nuclei (%) (Fibroblast; [2]): 63% and 67%
Population Hoechst High Intensity Objects (%) (Fibroblast; [2]): 0%
Population Membrane Permeable-Phenotype (%) (Fibroblast; [2]): 20%
Population Mitochondria Different-Phenotype (%) (Fibroblast; [2]): 5% and 3%
Population Mitotic Cells (%) (Fibroblast; [2]): 62% and 55%
Population Normal (%) (Fibroblast; [2]): 99% and 100%
Population Pyknosed Nuclei (%) (Fibroblast; [2]): 21% and 24%
Population Tubulin-Different-Phenotype (%) (Fibroblast; [2]): 73%
Total Cell Count (Fibroblast; [2]): 206 and 241
Population Apoptotic (%) (Fibroblast; [3]): 62% and 56%
Population Fragmented Nuclei (%) (Fibroblast; [3]): 6% and 14%
Population Healthy Nuclei (%) (Fibroblast; [3]): 68% and 62%
Population Hoechst High Intensity Objects (%) (Fibroblast; [3]): 0%
Population Membrane Permeable-Phenotype (%) (Fibroblast; [3]): 3% and 10%
Population Mitochondria Different-Phenotype (%) (Fibroblast; [3]): 2% and 9%
Population Mitotic Cells (%) (Fibroblast; [3]): 37% and 43%
Population Normal (%) (Fibroblast; [3]): 100%
Population Pyknosed Nuclei (%) (Fibroblast; [3]): 25% and 23%
Population Tubulin-Different-Phenotype (%) (Fibroblast; [3]): 31% and 37%
Total Cell Count (Fibroblast; [3]): 199 and 197
Population Apoptotic (%) (Fibroblast; [4]): 51% and 70%
Population Fragmented Nuclei (%) (Fibroblast; [4]): 20% and 12%
Population Healthy Nuclei (%) (Fibroblast; [4]): 62% and 60%
Population Hoechst High Intensity Objects (%) (Fibroblast; [4]): 0%
Population Membrane Permeable-Phenotype (%) (Fibroblast; [4]): 9% and 6%
Population Mitochondria Different-Phenotype (%) (Fibroblast; [4]): 18% and 20%
Population Mitotic Cells (%) (Fibroblast; [4]): 48% and 29%
Population Normal (%) (Fibroblast; [4]): 100% and 99%
Population Pyknosed Nuclei (%) (Fibroblast; [4]): 16% and 27%
Population Tubulin-Different-Phenotype (%) (Fibroblast; [4]): 75% and 69%
Total Cell Count (Fibroblast; [4]): 218 and 241
Population Apoptotic (%) (Fibroblast; [5]): 85% and 72%
Population Fragmented Nuclei (%) (Fibroblast; [5]): 10% and 13%
Population Healthy Nuclei (%) (Fibroblast; [5]): 72% and 67%
Population Hoechst High Intensity Objects (%) (Fibroblast; [5]): 0%
Population Membrane Permeable-Phenotype (%) (Fibroblast; [5]): 3% and 2%
Population Mitochondria Different-Phenotype (%) (Fibroblast; [5]): 0% and 1%
Population Mitotic Cells (%) (Fibroblast; [5]): 14% and 27%
Population Normal (%) (Fibroblast; [5]): 100%
Population Pyknosed Nuclei (%) (Fibroblast; [5]): 17% and 19%
Population Tubulin-Different-Phenotype (%) (Fibroblast; [5]): 20% and 15%
Total Cell Count (Fibroblast; [5]): 205
Population Apoptotic (%) (Fibroblast; [6]): 87%
Population Fragmented Nuclei (%) (Fibroblast; [6]): 26% and 18%
Population Healthy Nuclei (%) (Fibroblast; [6]): 64%
Population Hoechst High Intensity Objects (%) (Fibroblast; [6]): 0%
Population Membrane Permeable-Phenotype (%) (Fibroblast; [6]): 1% and 2%
Population Mitochondria Different-Phenotype (%) (Fibroblast; [6]): 7% and 8%
Population Mitotic Cells (%) (Fibroblast; [6]): 12%
Population Normal (%) (Fibroblast; [6]): 99% and 100%
Population Pyknosed Nuclei (%) (Fibroblast; [6]): 9% and 16%
Population Tubulin-Different-Phenotype (%) (Fibroblast; [6]): 63% and 53%
Total Cell Count (Fibroblast; [6]): 247 and 282
Population Apoptotic (%) (HEK-293T; [1]): 43% and 52%
Population Fragmented Nuclei (%) (HEK-293T; [1]): 4% and 2%
Population Healthy Nuclei (%) (HEK-293T; [1]): 81%
Population Hoechst High Intensity Objects (%) (HEK-293T; [1]): 7%
Population Membrane Permeable-Phenotype (%) (HEK-293T; [1]): 4% and 5%
Population Mitochondria Different-Phenotype (%) (HEK-293T; [1]): 26%
Population Mitotic Cells (%) (HEK-293T; [1]): 56% and 47%
Population Normal (%) (HEK-293T; [1]): 92%
Population Pyknosed Nuclei (%) (HEK-293T; [1]): 13% and 15%
Population Tubulin-Different-Phenotype (%) (HEK-293T; [1]): 74% and 70%
Total Cell Count (HEK-293T; [1]): 675 and 403
Population Apoptotic (%) (HEK-293T; [2]): 41% and 64%
Population Fragmented Nuclei (%) (HEK-293T; [2]): 2%
Population Healthy Nuclei (%) (HEK-293T; [2]): 88%
Population Hoechst High Intensity Objects (%) (HEK-293T; [2]): 6%
Population Membrane Permeable-Phenotype (%) (HEK-293T; [2]): 21% and 12%
Population Mitochondria Different-Phenotype (%) (HEK-293T; [2]): 24%
Population Mitotic Cells (%) (HEK-293T; [2]): 58% and 35%
Population Normal (%) (HEK-293T; [2]): 93%
Population Pyknosed Nuclei (%) (HEK-293T; [2]): 9% and 8%
Population Tubulin-Different-Phenotype (%) (HEK-293T; [2]): 94%
Total Cell Count (HEK-293T; [2]): 831 and 720
Population Apoptotic (%) (HEK-293T; [3]): 42% and 54%
Population Fragmented Nuclei (%) (HEK-293T; [3]): 6% and 3%
Population Healthy Nuclei (%) (HEK-293T; [3]): 84% and 87%
Population Hoechst High Intensity Objects (%) (HEK-293T; [3]): 8% and 7%
Population Membrane Permeable-Phenotype (%) (HEK-293T; [3]): 4% and 1%
Population Mitochondria Different-Phenotype (%) (HEK-293T; [3]): 11% and 15%
Population Mitotic Cells (%) (HEK-293T; [3]): 57% and 45%
Population Normal (%) (HEK-293T; [3]): 91% and 92%
Population Pyknosed Nuclei (%) (HEK-293T; [3]): 8%
Population Tubulin-Different-Phenotype (%) (HEK-293T; [3]): 57% and 53%
Total Cell Count (HEK-293T; [3]): 1025 and 592
Population Apoptotic (%) (HEK-293T; [4]): 37% and 57%
Population Fragmented Nuclei (%) (HEK-293T; [4]): 2% and 1%
Population Healthy Nuclei (%) (HEK-293T; [4]): 87% and 84%
Population Hoechst High Intensity Objects (%) (HEK-293T; [4]): 5% and 8%
Population Membrane Permeable-Phenotype (%) (HEK-293T; [4]): 16% and 11%
Population Mitochondria Different-Phenotype (%) (HEK-293T; [4]): 19% and 23%
Population Mitotic Cells (%) (HEK-293T; [4]): 62% and 42%
Population Normal (%) (HEK-293T; [4]): 94% and 91%
Population Pyknosed Nuclei (%) (HEK-293T; [4]): 9% and 13%
Population Tubulin-Different-Phenotype (%) (HEK-293T; [4]): 95% and 96%
Total Cell Count (HEK-293T; [4]): 856 and 731
Population Apoptotic (%) (HEK-293T; [5]): 18% and 38%
Population Fragmented Nuclei (%) (HEK-293T; [5]): 10% and 8%
Population Healthy Nuclei (%) (HEK-293T; [5]): 86% and 85%
Population Hoechst High Intensity Objects (%) (HEK-293T; [5]): 8% and 11%
Population Membrane Permeable-Phenotype (%) (HEK-293T; [5]): 5% and 2%
Population Mitochondria Different-Phenotype (%) (HEK-293T; [5]): 2% and 7%
Population Mitotic Cells (%) (HEK-293T; [5]): 81% and 61%
Population Normal (%) (HEK-293T; [5]): 91% and 88%
Population Pyknosed Nuclei (%) (HEK-293T; [5]): 3% and 6%
Population Tubulin-Different-Phenotype (%) (HEK-293T; [5]): 37% and 39%
Total Cell Count (HEK-293T; [5]): 2031 and 1111
Population Apoptotic (%) (HEK-293T; [6]): 40% and 52%
Population Fragmented Nuclei (%) (HEK-293T; [6]): 5% and 6%
Population Healthy Nuclei (%) (HEK-293T; [6]): 90% and 87%
Population Hoechst High Intensity Objects (%) (HEK-293T; [6]): 10% and 12%
Population Membrane Permeable-Phenotype (%) (HEK-293T; [6]): 28% and 21%
Population Mitochondria Different-Phenotype (%) (HEK-293T; [6]): 3% and 4%
Population Mitotic Cells (%) (HEK-293T; [6]): 60% and 47%
Population Normal (%) (HEK-293T; [6]): 89% and 87%
Population Pyknosed Nuclei (%) (HEK-293T; [6]): 4% and 5%
Population Tubulin-Different-Phenotype (%) (HEK-293T; [6]): 93% and 95%
Total Cell Count (HEK-293T; [6]): 993 and 855
Population Healthy Nuclei (%) (U2OS; [1]): 56% and 85%
Population Hoechst High Intensity Objects (%) (U2OS; [1]): 0%
Population Membrane Permeable-Phenotype (%) (U2OS; [1]): 5% and 1%
Population Mitochondria Different-Phenotype (%) (U2OS; [1]): 0% and 20%
Population Normal (%) (U2OS; [1]): 100%
Population Pyknosed Nuclei (%) (U2OS; [1]): 16% and 10%
Population Tubulin-Different-Phenotype (%) (U2OS; [1]): 23% and 37%
Population Apoptotic (%) (U2OS; [2]): 74% and 57%
Population Fragmented Nuclei (%) (U2OS; [2]): 2% and 12%
Population Healthy Nuclei (%) (U2OS; [2]): 82% and 74%
Population Hoechst High Intensity Objects (%) (U2OS; [2]): 0%
Population Membrane Permeable-Phenotype (%) (U2OS; [2]): 29% and 21%
Population Mitochondria Different-Phenotype (%) (U2OS; [2]): 28% and 56%
Population Mitotic Cells (%) (U2OS; [2]): 25% and 42%
Population Normal (%) (U2OS; [2]): 99% and 100%
Population Pyknosed Nuclei (%) (U2OS; [2]): 14% and 12%
Population Tubulin-Different-Phenotype (%) (U2OS; [2]): 89% and 97%
Population Apoptotic (%) (U2OS; [3]): 50% and 62%
Population Fragmented Nuclei (%) (U2OS; [3]): 20% and 0%
Population Healthy Nuclei (%) (U2OS; [3]): 45% and 85%
Population Hoechst High Intensity Objects (%) (U2OS; [3]): 0%
Population Membrane Permeable-Phenotype (%) (U2OS; [3]): 0% and 1%
Population Mitochondria Different-Phenotype (%) (U2OS; [3]): 6% and 17%
Population Mitotic Cells (%) (U2OS; [3]): 50% and 37%
Population Normal (%) (U2OS; [3]): 100% and 99%
Population Pyknosed Nuclei (%) (U2OS; [3]): 34% and 13%
Population Tubulin-Different-Phenotype (%) (U2OS; [3]): 25% and 42%
Population Apoptotic (%) (U2OS; [4]): 79% and 36%
Population Fragmented Nuclei (%) (U2OS; [4]): 3% and 12%
Population Healthy Nuclei (%) (U2OS; [4]): 78% and 64%
Population Hoechst High Intensity Objects (%) (U2OS; [4]): 0%
Population Membrane Permeable-Phenotype (%) (U2OS; [4]): 34% and 35%
Population Mitochondria Different-Phenotype (%) (U2OS; [4]): 43% and 54%
Population Normal (%) (U2OS; [4]): 99% and 100%
Population Pyknosed Nuclei (%) (U2OS; [4]): 18% and 22%
Population Tubulin-Different-Phenotype (%) (U2OS; [4]): 93%
Population Apoptotic (%) (U2OS; [5]): 70% and 81%
Population Healthy Nuclei (%) (U2OS; [5]): 86% and 54%
Population Hoechst High Intensity Objects (%) (U2OS; [5]): 0%
Population Mitochondria Different-Phenotype (%) (U2OS; [5]): 9% and 13%
Population Mitotic Cells (%) (U2OS; [5]): 29% and 18%
Population Normal (%) (U2OS; [5]): 99% and 100%
Population Pyknosed Nuclei (%) (U2OS; [5]): 10% and 26%
Population Apoptotic (%) (U2OS; [6]): 64% and 85%
Population Healthy Nuclei (%) (U2OS; [6]): 47% and 65%
Population Hoechst High Intensity Objects (%) (U2OS; [6]): 0%
Population Membrane Permeable-Phenotype (%) (U2OS; [6]): 57% and 47%
Population Mitochondria Different-Phenotype (%) (U2OS; [6]): 48% and 34%
Population Mitotic Cells (%) (U2OS; [6]): 35% and 14%
Population Normal (%) (U2OS; [6]): 100% and 99%
Population Pyknosed Nuclei (%) (U2OS; [6]): 24% and 26%
Population Tubulin-Different-Phenotype (%) (U2OS; [6]): 96% and 90%
